Activity calls are given as the source filed them. No cut-off for these calls is given here.

As a reminder, the Kd is a measure of binding affinity in units of concentration. Low values mean a tighter complex, high ones a looser complex. By IC50 is commonly meant the concentration at which inhibition is half-maximal.

For experiment [1], the target named is T1, RecQ-like DNA helicase BLM (Homo sapiens, UniProt P54132). Description: Inhibition of 5'-biotin labeled duplex forked-DNA binding to BLM (unknown origin) assessed as increase in unbound DNA levels at 0.5 to 1 uM after 1 hr by filter-binding assay. In a few lines: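 BLM (100 nM) preincubated with 0.5 or 1.0 μM ligand for 1 h at 37 °C, then mixed with 8 nM biotinylated duplex forked DNA. Vacuum-filtered through nitrocellulose over nylon membranes; DNA UV-crosslinked and detected by chemiluminescence. Dot grey levels give bound (upper) vs free (lower) DNA, relative to total.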
T1 sequence (P54132 whole entry): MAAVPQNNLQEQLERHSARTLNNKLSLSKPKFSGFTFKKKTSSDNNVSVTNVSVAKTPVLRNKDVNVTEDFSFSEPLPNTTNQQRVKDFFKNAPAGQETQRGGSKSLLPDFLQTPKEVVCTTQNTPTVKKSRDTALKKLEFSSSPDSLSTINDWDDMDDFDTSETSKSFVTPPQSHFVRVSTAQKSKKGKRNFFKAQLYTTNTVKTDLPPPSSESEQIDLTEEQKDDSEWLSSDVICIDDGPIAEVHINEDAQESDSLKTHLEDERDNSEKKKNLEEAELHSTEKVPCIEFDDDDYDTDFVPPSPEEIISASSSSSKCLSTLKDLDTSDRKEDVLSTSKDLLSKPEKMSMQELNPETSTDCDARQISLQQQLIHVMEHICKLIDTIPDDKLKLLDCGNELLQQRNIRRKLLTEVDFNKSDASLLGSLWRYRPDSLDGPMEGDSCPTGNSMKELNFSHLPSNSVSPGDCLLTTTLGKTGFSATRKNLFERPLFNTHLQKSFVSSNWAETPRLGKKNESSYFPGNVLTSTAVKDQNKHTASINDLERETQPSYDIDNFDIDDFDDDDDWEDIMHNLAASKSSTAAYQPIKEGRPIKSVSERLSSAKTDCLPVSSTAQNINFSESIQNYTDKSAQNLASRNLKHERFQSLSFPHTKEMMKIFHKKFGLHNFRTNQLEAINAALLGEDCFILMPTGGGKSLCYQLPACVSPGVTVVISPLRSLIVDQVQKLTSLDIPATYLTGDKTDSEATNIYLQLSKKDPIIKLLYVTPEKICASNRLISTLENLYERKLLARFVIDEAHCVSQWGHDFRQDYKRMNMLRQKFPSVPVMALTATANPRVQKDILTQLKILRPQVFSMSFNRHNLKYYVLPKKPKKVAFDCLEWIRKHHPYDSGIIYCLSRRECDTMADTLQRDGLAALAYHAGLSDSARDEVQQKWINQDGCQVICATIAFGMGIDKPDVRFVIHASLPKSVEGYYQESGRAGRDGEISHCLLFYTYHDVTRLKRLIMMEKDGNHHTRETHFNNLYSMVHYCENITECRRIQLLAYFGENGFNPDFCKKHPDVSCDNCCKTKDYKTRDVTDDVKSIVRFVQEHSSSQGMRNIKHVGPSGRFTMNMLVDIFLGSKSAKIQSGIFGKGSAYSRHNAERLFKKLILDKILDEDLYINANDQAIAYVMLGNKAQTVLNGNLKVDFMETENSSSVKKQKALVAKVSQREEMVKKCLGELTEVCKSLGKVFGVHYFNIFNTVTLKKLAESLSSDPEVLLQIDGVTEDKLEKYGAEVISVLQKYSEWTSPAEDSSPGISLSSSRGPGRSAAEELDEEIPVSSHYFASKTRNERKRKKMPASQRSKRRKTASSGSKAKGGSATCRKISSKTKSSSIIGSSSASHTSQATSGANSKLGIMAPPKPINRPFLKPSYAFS

Experiment [2] deals with T1, RecQ-like DNA helicase BLM. As to the kind of experiment: Inhibition of BLM recruitment to DSB sites on HRR in human HCT116 cells at 0.5 to 1 uM after 48 hrs by ChIP assay. The format is cell-based. The method, boiled down:
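HCT116 cells co-transfected with HRR(−) reporter DSB model (or chromosomal I-SceI DSBs) and I-SceI; after 24 h given 0–2 μM ligand for 24 h. Crosslinked in 1% formaldehyde, chromatin digested by micrococcal nuclease to 0.2–0.5 kb, IP with anti-BLM or anti-RAD51 (IgG control). qPCR at DSB sites, normalised to untreated; triplicate.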

The target in experiment [3] is T1, RecQ-like DNA helicase BLM. As to the kind of experiment: Inhibition of ATP hydrolysis activity of His-tagged BLM (unknown origin) expressed in Escherichia coli BL21 (DE3) at 1 to 10 uM.
Experiment [4] has as its target T1, RecQ-like DNA helicase BLM. Description: Inhibition of BLM in human HCT116 cells assessed as induction of HRR up-regulation at 1 uM after 24 hrs by GFP-based flow cytometry relative to untreated control. The class given is cell-based. The method, boiled down: (§1)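 HCT116 cells (2×10^5) co-transfected with DR-GFP HRR reporter and I-SceI plasmid; 24 h later treated with 0–2 μM ligand (reference 0–50 μM); BLM siRNA knockdown where stated. GFP-positive cells counted by flow cytometry and normalised to untreated; triplicate, mean ± SD.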
A general note: In flow cytometry, cells or beads pass a laser one at a time.

The target of experiment [5] is RecQ-like DNA helicase BLM (Homo sapiens, UniProt P54132, M1111A). As to the kind of experiment: Binding affinity to His-tagged BLM M1111A mutant (unknown origin) expressed in Escherichia coli BL21 (DE3) by ITC assay. The method, boiled down:
(§2)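 ITC at 25 °C in 2 mM MgCl2, 10 mM KH2PO4, pH 7.5: ligand (0.6 mM, syringe) titrated in 10 μL injections, 300 s apart, into BLM642-1296 wild-type or point mutant, or DNA (0.04 mM, cell). His-tagged BLM from E. coli BL21(DE3), induced with […] at 16 °C for 24 h. Heats integrated, fitted to 1:1 model for KD.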
A general note: Isothermal titration calorimetry measures the heat released or taken up as one component is titrated into another.

Experiment [6] concerns the target T1, RecQ-like DNA helicase BLM. Description: Inhibition of His-tagged BLM (unknown origin) expressed in Escherichia coli BL21 (DE3) assessed as reduction in BLM helicase unwinding activity at 1 uM using 5'-biotin labeled forked-DNA as substrate after 1 hr by PAGE analysis. The method, boiled down:
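BLM642-1296 (His-tagged, E. coli BL21(DE3)) preincubated with ligand (1.0, 10, 50 μM; ≤1% DMSO) for 1 h at 4 °C. Reaction: 8 nM annealed 5′-biotin duplex forked DNA, 32 nM BLM, 2 mM ATP, 0.1% BSA, 1 h.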

Experiment [7] has as its system HCT-116. As to the kind of experiment: Induction of apoptosis in human HCT116 cells assessed as up-regulation of CHK1 phosphorylation up to 2 uM after 24 hrs by Western blot analysis.
In experiment [8] the target is T1, RecQ-like DNA helicase BLM. As to the kind of experiment: Inhibition of BLM in human HCT116 cells assessed as induction of HRR up-regulation after 24 hrs by GFP-based flow cytometry. The class given is cell-based. In a few lines:
as §1

Experiment [9] concerns HCT-116. As to the kind of experiment: Induction of apoptosis in human HCT116 cells assessed as increase in cleaved caspase 7 expression at 2 uM after 48 hrs by Western blot analysis. The class given is functional, cell-based. In a few lines:
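HCT116 cells treated with ligand (DNA-damage proteins 24 h, apoptosis proteins 48 h), lysed in RIPA at 4 °C. 40 μg protein per lane resolved by SDS-PAGE, blotted to PVDF, probed with damage and apoptosis antibody panels; β-actin loading control; chemiluminescent detection.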
A general note: Immunoblotting shows a protein as a band on a membrane.

For experiment [10], the target named is T1, RecQ-like DNA helicase BLM. Description: Binding affinity to His-tagged BLM (642 to 1296 residues) (unknown origin) expressed in Escherichia coli BL21 (DE3) by ITC assay. In a few lines: as §2
Experiment [11] concerns DNA. Description: Binding affinity to DNA (unknown origin) up to 2 molar ratio by ITC. The format is nucleic-acid assay. In a few lines: as §2
The test system of experiment [12] is HCT-116. Description: Chemosensitization activity in human HCT116 cells assessed as RI-I-induced antiproliferative activity at 1.25 uM in presence of RI-I after 24 hrs by MTT assay. The class given is functional, cell-based.
The subject of experiment [13] is HCT-116. As to the kind of experiment: Antiproliferative activity against human HCT116 cells up to 2 uM incubated up to 15 days by MTT assay. The format is functional, cell-based.
The subject of experiment [14] is RecQ-like DNA helicase BLM (Homo sapiens), P54132 [E1143A]. As to the kind of experiment: Inhibition of His-tagged BLM E1143A mutant (unknown origin) binding to DNA assessed as effect on unbound DNA. The method, boiled down:
(§3)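 Biotinylated forked DNA (50 nM) immobilised on streptavidin plates overnight at 4 °C. BLM or mutant (100 nM final) premixed with serially halved ligand in 3% BSA blocking buffer, ≤1% DMSO, 1 h on ice. Applied to the blocked plate for 1 h at 37 °C. Bound BLM detected with anti-BLM and HRP secondary, TMB, A450; Hill fit.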

Experiment [15] addresses T1, RecQ-like DNA helicase BLM. Description: Inhibition of His-tagged BLM (unknown origin) expressed in Escherichia coli BL21 (DE3) assessed as reduction in BLM helicase unwinding activity using 5'-biotin labeled forked-DNA as substrate after 1 hr by PAGE analysis.
The subject of experiment [16] is RecQ-like DNA helicase BLM (Homo sapiens), P54132 [H996A]. As to the kind of experiment: Inhibition of His-tagged BLM H996A mutant (unknown origin) binding to DNA assessed as effect on unbound DNA. The method, boiled down: as §3
For experiment [17], the system named is HCT-116. Description: Induction of apoptosis in human HCT116 cells assessed as up-regulation of CHK2 phosphorylation up to 2 uM after 24 hrs by Western blot analysis.
Experiment [18] concerns the target T1, RecQ-like DNA helicase BLM. Description: Inhibition of BLM in human HCT116 cells assessed as DNA damage by measuring gammaH2AX up to 2 uM after 48 hrs by […]. The format is cell-based.
Experiment [19] deals with T1, RecQ-like DNA helicase BLM. As to the kind of experiment: Inhibition of BLM (unknown origin) assessed as increase in RAD51-ssDNA filaments up to 5 uM after 24 hrs by ELISA based DNA exchange activity assay.
The subject of experiment [20] is RecQ-like DNA helicase BLM (Homo sapiens), P54132 [Y995A]. Description: Inhibition of His-tagged BLM Y995A mutant (unknown origin) binding to DNA assessed as effect on unbound DNA. The method, boiled down:
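Truncated His-tagged BLM (residues 642-1296) mutant expressed in E. coli BL21(DE3). ELISA with 5′-biotin forked DNA (50 nM) immobilized on streptavidin plates at 4 °C overnight. BLM at 100 nM final was premixed with half-diluted compound (≤1% DMSO) on ice for 1 h, then added at 37 °C for 1 h. Bound BLM was detected with anti-BLM/HRP-TMB at A450; curves were Hill-fitted.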

RecQ-like DNA helicase BLM (Homo sapiens, UniProt P54132, M1111A), sequence (P54132 whole entry M1111A): as the sequence (P54132 whole entry) above, with M1111A counted along it
RecQ-like DNA helicase BLM (Homo sapiens), P54132 [E1143A], sequence (P54132 whole entry E1143A): as the sequence (P54132 whole entry) above, with E1143A counted along it
RecQ-like DNA helicase BLM (Homo sapiens), P54132 [H996A], sequence (P54132 whole entry H996A): as the sequence (P54132 whole entry) above, with H996A counted along it
RecQ-like DNA helicase BLM (Homo sapiens), P54132 [Y995A], sequence (P54132 whole entry Y995A, the tested form may be a part): as the sequence (P54132 whole entry) above, with Y995A counted along it

For `CCN(CC)CCCNc1cc2nc3n(c(=O)c2cc1F)CC/C3=C\c1ccc(C(C)C)cc1`, the inhibition entry in [1], in experiment [2], in [6] and in experiment [18] was “Active” each time. Also, the inhibition result in [3], in experiment [14], in experiment [16] and in [20] was “inactive” in each case. For the same molecule, in [4], the fold change (FC) is less than 3. Further, the Kd in [5] was 4.9 µM; in experiment [10], 1.8 µM. In addition, the Activity result in experiment [7] and in [17] was “Dose-dependent effect” in each case. Also, the inhibition entry in experiment [8] and in experiment [19] was “Dose-dependent effect” in each case. Moreover, the result in experiment [9], in [12] and in experiment [13] was Active. For the same molecule, the outcome in [11] was inactive. Also, in experiment [15], the IC50 was 0.95 µM.

The record behind these values is ChEMBL document CHEMBL4316604, “Discovery of Isaindigotone Derivatives as Novel Bloom's Syndrome Protein (BLM) Helicase Inhibitors That Disrupt the BLM/DNA Interactions and Regulate the Homologous Recombination Repair” (J Med Chem, 2019).
